Experimental data published in ChEMBL document CHEMBL2040790 (Bioorg Med Chem Lett, 2012).
The source made the active and inactive calls. The calls are words filed in the database; no cut-off is given here.

What was measured:
[1] = system: Vaccinia virus; test: Antiviral activity against Vaccinia virus; assay type: functional, organism-based; settings: Orthopoxvirus vaccinia
[2] = system: La Crosse virus; test: Antiviral activity against La Crosse virus infected in african green monkey Vero cells assessed as inhibition of virus-induced cytopathic effect by fluorometric analysis; assay type: functional, organism-based
[3] = Solubility of the compound in water; assay type: physicochemical
[4] = Solubility of the compound in simulated gastric fluid; assay type: physicochemical; settings: simulated gastric fluid; read-out: solubility
[5] = Solubility of the compound in Caco2 transport buffer; assay type: physicochemical, Caco-2
[6] = system: La Crosse virus; test: Antiviral activity against La Crosse virus infected in african green monkey Vero cells assessed as inhibition of virus-induced cytopathic effect at 5 uM after 4 days by spectrophotometric analysis; assay type: functional, organism-based
Summary of the method: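 Primary screen run at one fixed concentration of 5 μM. Compounds active at that level were then carried into dose-response testing (0.009–25 μM) against RVFV and LACV.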

[7] = system: Rift Valley fever virus; test: Antiviral activity against Rift Valley fever virus at 5 uM; assay type: functional, organism-based
Summary of the method: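 Single-concentration primary screen at 5 μM. Molecules active there and bearing viable scaffolds were then taken into concentration-response testing over 0.009–25 μM.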

[8] = system: Ebolavirus; test: Antiviral activity against Ebola virus; assay type: functional
[9] = system: Human immunodeficiency virus 1; test: Antiviral activity against Human immunodeficiency virus 1; assay type: functional, organism-based
[10] = system: Tacaribe virus; test: Antiviral activity against Tacaribe virus; assay type: functional, organism-based; settings: Mammarenavirus tacaribeense
[11] = system: Mammarenavirus choriomeningitidis; test: Antiviral activity against Lymphocytic choriomeningitis virus; assay type: functional
[12] = system: Encephalomyocarditis virus; test: Antiviral activity against Encephalomyocarditis virus; assay type: functional, organism-based
[13] = system: Sindbis virus; test: Antiviral activity against Sindbis virus; assay type: functional, organism-based
[14] = system: Dengue virus; test: Antiviral activity against Dengue virus; assay type: functional, organism-based
[15] = system: Orthohantavirus andesense; test: Antiviral activity against Andes virus; assay type: functional
[16] = system: Respiratory syncytial virus; test: Antiviral activity against Respiratory syncytial virus; assay type: functional, organism-based
[17] = system: unidentified influenza virus; test: Antiviral activity against influenza virus; assay type: functional, organism-based
[18] = system: Vaccinia virus; test: Antiviral activity against Vaccinia virus at 25 uM during one experiment of multiple experiment set up; assay type: functional, organism-based; settings: Orthopoxvirus vaccinia
[19] = system: La Crosse virus; test: Antiviral activity against La Crosse virus infected in african green monkey Vero cells assessed as inhibition of virus-induced cytopathic effect during single experiment set up by fluorometric analysis; assay type: functional, organism-based

`CNc1ccc(NC(=S)NC(=O)c2ccc(C(C)(C)C)cc2)c(Cl)c1.Cl` showed an EC50 [1] of 330 nM, an EC50 [2] of 240 nM and a solubility [3] of 0.2 µg/mL. For the same compound, the solubility [4] was 3.2 µg/mL and the solubility [5] was 0.1 µg/mL.
With `COc1cc(NC(=S)NC(=O)c2ccc(C(C)(C)C)cc2)ccc1NC(=O)c1ccccc1Cl` the Activity [6] was “Active”, the Activity [7] was “Active” and the Activity [8] was “Active”. The EC50 [1] was 250 nM, the Activity [9] was “Active” and the Activity [10] was “Active”. The Activity [11] was “Active”, the Activity [12] was “Active” and the Activity [13] was “Active”. For the same compound, the Activity [14] was “Active”, the Activity [15] was “Active” and the Activity [16] was “Active”. For the same compound, the Activity [17] was “Active” and the EC50 [2] was 270 nM.
In the case of `COc1cc(NC(=S)NC(=N)c2ccc(C(C)(C)C)cc2)ccc1NC(=O)c1ccccc1Cl`, the EC50 [1] is reported as 7640 nM, the EC50 [2] is reported as 3010 nM and the Activity [18] is reported as “inactive”.
For `CC(C)(C)c1ccc(C(=O)NC(=S)Nc2ccccc2CN)cc1`, the EC50 [1] was > 25000 nM, the EC50 [2] was > 25000 nM and the EC50 [19] was 6930 nM.
